{"source": "ChEMBL document CHEMBL4043284", "about": "“The Synthesized Plant Metabolite 3,4,5-Tri-O-Galloylquinic Acid Methyl Ester Inhibits Calcium Oxalate Crystal Growth in a Drosophila Model, Downregulates Renal Cell Surface Annexin A1 Expression, and Decreases Crystal Adhesion to Cells” (J Med Chem, 2018)", "key": {"[1]": {"test": "Antioxidant activity assessed as DPPH radical scavenging activity incubated in dark for 20 mins", "type": "functional", "outline": "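Compound stock 1 mM in DMSO; 2–20 μL portions made up to 40 μL with DMSO and added to 1.96 mL of 0.1 mM DPPH. Held at RT for 20 min in the dark, then absorbance read at 517 nm. DPPH alone served as control. % radical scavenging = (control − test)/control × 100.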"}, "[2]": {"test": "Cytotoxicity against MDCK1 cells assessed as decrease in cell viability after 24 hrs by MTT assay", "type": "cell-based", "conditions": "Canis lupus familiaris, MDCK1, 24 h", "outline": "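MDCKI cells seeded at 1×10^4 per well, exposed 24 h to 0, 5, 10, 25, 50 μM (in DMSO/PBS). MTT (5 mg/mL working solution) added for 3 h at 37°C, then stop solution; OD read at 570 nm. Viability expressed as percent of untreated control after blank subtraction; IC50 reported. Means ± S.D. of three independent experiments.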"}, "[3]": {"test": "Cytotoxicity against MDCK1 cells assessed as decrease in cell viability up to 155 +/- 4 uM after 24 hrs by MTT assay", "type": "cell-based, Canis lupus familiaris", "conditions": "dog, mdck1, 24 h"}, "[4]": {"test": "Effect on total alpha-enolase expression in MDCK1 cells at 50 uM after 3 hrs by Western blot method", "type": "ADME, cell-based, Canis lupus familiaris", "conditions": "dog, mdck1, 3 h", "outline": "(§1)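 MDCKI cells seeded at 5×10^5 per well and treated with 50 μM for 3 h. Cytosolic fraction extracted with PIPES/EDTA/0.02% digitonin buffer for 10 min at 4°C. Membrane fraction taken from the pellet in SDS/Tris pH 6.8 buffer. Whole lysate prepared separately. 30 μg protein per lane on 7.5% gel; blots probed for annexin A1, HSP90 and α-enolase, with β-actin as loading control. Bands read by ECL densitometry. Mean ± SEM, n=3.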"}, "MDCK1 [5]": {"test_system": "MDCK1", "test": "Upregulation of AxA1 expression in cytosolic fractions of MDCK1 cells at 50 uM after 3 hrs by Western blot method", "type": "functional, cell-based", "conditions": "Canis lupus familiaris", "outline": "as §1"}, "MDCK1 [6]": {"test_system": "MDCK1", "test": "Downregulation of alpha-enolase expression in membrane fractions of MDCK1 cells at 50 uM after 3 hrs by Western blot method", "type": "functional, cell-based", "conditions": "Canis lupus familiaris", "outline": "as §1"}, "MDCK1 [7]": {"test_system": "MDCK1", "test": "Downregulation of HSP90 expression in membrane fractions of MDCK1 cells at 50 uM after 3 hrs by Western blot method", "type": "functional, cell-based", "conditions": "Canis lupus familiaris", "outline": "as §1"}, "[8]": {"test": "Inhibition of cell surface associated calcium oxalate monohydrate crystal levels in MDCK1 cells preincubated for 3 to 6 hrs followed by calcium oxalate monohydrate crystal addition measured after 30 mins by phase contrast microscopy relative to control", "type": "functional, Canis lupus familiaris", "outline": "(§2)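 MDCKI cells seeded at 5×10^5 per well and cultured for 24 h. Pretreated at 0–50 μM for 3 h (concentration series), or at 25 or 50 μM for 1, 3 or 6 h (time course). Cells then washed and exposed to COM crystals (100 μg/mL) for 30 min, followed by five washes with plain medium. Adherent crystals counted by phase-contrast microscopy in 15 random high-power fields, ×400.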"}, "MDCK1 [9]": {"test_system": "MDCK1", "test": "Downregulation of AxA1 expression in membrane fractions of MDCK1 cells at 50 uM after 3 hrs by Western blot method", "type": "functional, cell-based", "conditions": "Canis lupus familiaris", "outline": "as §1"}, "MDCK1 [10]": {"test_system": "MDCK1", "test": "Upregulation of HSP90 expression in cytosolic fractions of MDCK1 cells at 50 uM after 3 hrs by Western blot method", "type": "functional, cell-based", "conditions": "Canis lupus familiaris", "outline": "as §1"}, "[11]": {"test": "Effect on total HSP90 expression in MDCK1 cells at 50 uM after 3 hrs by Western blot method", "type": "ADME, cell-based, Canis lupus familiaris", "conditions": "dog, mdck1, 3 h", "outline": "as §1"}, "MDCK1 [12]": {"test_system": "MDCK1", "test": "Inhibition of calcium oxalate monohydrate crystal binding to MDCK1 cell surface preincubated for 3 hrs followed by calcium oxalate monohydrate crystal addition measured after 30 mins by phase contrast microscopy", "type": "functional, cell-based", "conditions": "Canis lupus familiaris", "outline": "as §2"}, "[13]": {"test": "Effect on total AxA1 expression in MDCK1 cells at 50 uM after 3 hrs by Western blot method", "type": "ADME, cell-based, Canis lupus familiaris", "conditions": "dog, mdck1, 3 h", "outline": "as §1"}, "Drosophila melanogaster [14]": {"test_system": "Drosophila melanogaster", "test": "Inhibition of calcium oxalate crystal size in Oregon R Drosophila melanogaster malpighian tubule model at 100 uM preincubated with test compound alone for 20 mins followed by addition of calcium oxalate along with test compound measured after 1 hr by DIC microscopy", "type": "functional", "outline": "(§3)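 Malpighian tubules dissected from wild-type Oregon R female flies. Tubules preincubated in iPBS with 100 μM for 20 min, then given 100 μM plus Na-oxalate for 1 h, with solutions renewed every 15 min. Controls received oxalate alone. The first 600 μm of anterior tubule imaged by DIC birefringence. Crystal number and area measured with ImageJ. n=12 per group; means ± SE.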"}, "Drosophila melanogaster [15]": {"test_system": "Drosophila melanogaster", "test": "Inhibition of total calcium oxalate crystal area in Oregon R Drosophila melanogaster malpighian tubule model at 100 uM preincubated with test compound alone for 20 mins followed by addition of calcium oxalate along with test compound measured after 1 hr by DIC microscopy", "type": "functional", "outline": "as §3"}, "Drosophila melanogaster [16]": {"test_system": "Drosophila melanogaster", "test": "Inhibition of calcium oxalate crystallization in Oregon R Drosophila melanogaster malpighian tubule model at 100 uM preincubated with test compound alone for 20 mins followed by addition of calcium oxalate along with test compound measured after 1 hr by DIC microscopy", "type": "functional", "outline": "as §3"}, "MDCK1 [17]": {"test_system": "MDCK1", "test": "Upregulation of alpha-enolase expression in cytosolic fractions of MDCK1 cells at 50 uM after 3 hrs by Western blot method", "type": "functional, cell-based", "conditions": "Canis lupus familiaris", "outline": "as §1"}, "MDCK1 [18]": {"test_system": "MDCK1", "test": "Increase in intracellular AxA1 expression in MDCK1 cells at 50 uM after 3 hrs by laser scanning confocal microscopic method", "type": "functional, cell-based", "conditions": "Canis lupus familiaris", "outline": "(§4)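 MDCKI cells grown overnight on collagen-coated chamber slides and treated ± 50 μM for 3 h. Fixed in 4% paraformaldehyde. Intracellular staining done with 0.2% Triton permeabilization; surface staining done without permeabilization. Rabbit anti-annexin A1 applied overnight at 4°C, then Alexa Fluor 488 anti-rabbit secondary. Nuclei counterstained with TOTO-3. Imaged by confocal microscopy, 63× oil objective.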"}, "[19]": {"test": "Inhibition of AxA1 expression in MDCK1 cell surface at 50 uM after 3 hrs by laser scanning confocal microscopic method relative to control", "type": "functional", "conditions": "Canis lupus familiaris, MDCK1, 3 h", "outline": "as §4"}, "MDCK1 [20]": {"test_system": "MDCK1", "test": "Inhibition of calcium oxalate monohydrate crystal binding to MDCK1 cell surface at 10 uM preincubated for 3 hrs followed by calcium oxalate monohydrate crystal addition measured after 30 mins by phase contrast microscopy", "type": "functional, cell-based", "conditions": "Canis lupus familiaris", "outline": "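MDCKI cells (5×10^5 per well) cultured 24 h in complete medium, pretreated 3 h with 0, 1 or 10 μM, washed with PBS, then exposed 30 min to COM crystals (100 μg/mL medium). Unbound crystals removed by five washes with plain DMEM. Adherent crystals counted by phase-contrast microscopy in 15 random high-power fields per well.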"}}, "note": "Activity calls are given as the source filed them. The calls are words filed in the database; no cut-off is given here.", "data": [{"smiles": "COC(=O)[C@]1(O)C[C@@H](O)[C@@H](O)[C@H](O)C1", "values": [{"measurement": "Activity", "setting": "[1]", "value": "inactive"}, {"measurement": "IC50", "setting": "[2]", "value": 120, "unit": "µM"}]}, {"smiles": "O=C1O[C@H]([C@@H](O)CO)C(O)=C1O", "note": "[ASCORBIC ACID]", "values": [{"measurement": "EC50", "setting": "[1]", "value": 45, "unit": "µM"}]}, {"smiles": "COC(=O)[C@]1(O)C[C@@H](OC(=O)c2cc(O)c(O)c(O)c2)[C@@H](OC(=O)c2cc(O)c(O)c(O)c2)[C@H](OC(=O)c2cc(O)c(O)c(O)c2)C1", "values": [{"measurement": "Activity", "setting": "[3]", "value": "Non-Toxic"}, {"measurement": "Activity", "setting": "[4]", "value": "Non-Toxic"}, {"measurement": "Activity", "setting": "MDCK1 [5]", "value": "Active"}, {"measurement": "Activity", "setting": "MDCK1 [6]", "value": "Active"}, {"measurement": "Activity", "setting": "MDCK1 [7]", "value": "Active"}, {"measurement": "inhibition (INH)", "setting": "[8]", "value": 50, "unit": "%"}, {"measurement": "Activity", "setting": "MDCK1 [9]", "value": "Active"}, {"measurement": "Activity", "setting": "MDCK1 [10]", "value": "Active"}, {"measurement": "Activity", "setting": "[11]", "value": "Non-Toxic"}, {"measurement": "EC50", "setting": "[1]", "value": 11, "unit": "µM"}, {"measurement": "inhibition", "setting": "MDCK1 [12]", "value": "Dose-dependent effect"}, {"measurement": "Activity", "setting": "[13]", "value": "Non-Toxic"}, {"measurement": "inhibition", "setting": "Drosophila melanogaster [14]", "value": "Active"}, {"measurement": "inhibition", "setting": "Drosophila melanogaster [15]", "value": "Active"}, {"measurement": "inhibition", "setting": "Drosophila melanogaster [16]", "value": "Active"}, {"measurement": "Activity", "setting": "MDCK1 [17]", "value": "Active"}, {"measurement": "Activity", "setting": "MDCK1 [18]", "value": "Active"}, {"measurement": "inhibition at 50 µM", "setting": "[19]", "value": 50, "unit": "%"}]}, {"smiles": "O=C(O)c1cc(O)c(O)c(O)c1", "note": "[GALLIC ACID]", "values": [{"measurement": "inhibition", "setting": "MDCK1 [20]", "value": "Active"}, {"measurement": "EC50", "setting": "[1]", "value": 3, "unit": "µM"}, {"measurement": "IC50", "setting": "[2]", "value": 34, "unit": "µM"}]}]}
